Assay outcomes (PubChem)
T cruzi inh: T. cruzi replication inhibition; T. cruzi beta-gal in NIH3T3, luminescence, 90 h; inhibition, % (test concentration not listed); 1.4% of 300,000 active;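 active means mean inhibition across valid replicates above about 55%, limit read from the data; inconclusive means mean below that limit but half or more replicates reach it; inactive means mean below it, under half of replicates reach it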;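 further: signal also drops with host cell toxicity which is not excluded here; higher percent means less beta-gal luminescence so fewer parasites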
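Material: NIH/3T3 host cells with β-galactosidase reporter T. cruzi; Input: 5,000 host fibroblasts per well; Medium: DMEM, 2% fetal bovine serum; Compound: 50 nL DMSO compound solution per well; Schedule: 3 h host attachment, then at least 90 h co-culture; Detection: luminescent β-galactosidase signal after 60 min lysis.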
CHT PAM: human CHT allosteric activation; Q9GZV3; CHT-expressing cells, membrane potential dye, choline EC20; stronger effect = higher value; LV-AA mutant CHT in HEK293 cells; B-score at 10 µM; 0.49% of 310,000 active; AID 488977;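 active means initial fluorescence not abnormally high and integrated response B-score, plate-corrected, over 3 SD above library mean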
Target sequence (Q9GZV3 whole entry, looked up): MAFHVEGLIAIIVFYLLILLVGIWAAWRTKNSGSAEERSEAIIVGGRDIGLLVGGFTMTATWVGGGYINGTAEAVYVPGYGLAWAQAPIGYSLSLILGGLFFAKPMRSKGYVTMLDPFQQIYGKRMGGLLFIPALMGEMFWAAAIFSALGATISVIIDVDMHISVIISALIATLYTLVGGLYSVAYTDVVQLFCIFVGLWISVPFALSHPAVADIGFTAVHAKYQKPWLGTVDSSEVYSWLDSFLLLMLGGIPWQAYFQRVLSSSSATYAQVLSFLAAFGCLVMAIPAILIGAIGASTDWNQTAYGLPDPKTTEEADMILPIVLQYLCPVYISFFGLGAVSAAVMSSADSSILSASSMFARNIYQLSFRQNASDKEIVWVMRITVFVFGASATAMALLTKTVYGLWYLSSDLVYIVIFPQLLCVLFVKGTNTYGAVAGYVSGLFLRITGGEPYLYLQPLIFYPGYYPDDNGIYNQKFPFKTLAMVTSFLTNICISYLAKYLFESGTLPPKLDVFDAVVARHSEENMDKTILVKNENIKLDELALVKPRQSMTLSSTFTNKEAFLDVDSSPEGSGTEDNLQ
PolyA inh: blocks polyadenylation in yeast reporter cells; activity score, % at 12 µM; 0.02% of 300,000 active; S. cerevisiae SKY197-pL101 polyadenylation reporter, beta-gal luminescence; efflux-impaired pdr1/pdr3 knockout yeast; score 100 = 6 SD above DMSO;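 active means lowest replicate activity score at least 50, where 100 means six control SD above control mean; inconclusive means lowest score under 50 but half or more replicates reach 50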;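 further: yeast exposed to compound for 9 h at 30 °C; higher score means more reporter readthrough which indicates perturbed polyadenylation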
CHT block: inhibitors of human choline transporter CHT; Q9GZV3; CHT-expressing cells, membrane potential dye, choline response; stronger effect = lower value; B-score at 10 µM; 0.86% of 310,000 active; AID 488975;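 active means B-score over 3 SD under the library average, and starting fluorescence ratio not unusually high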;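 further: choline stimulus applied at its EC90 after an EC20 pre-addition; B-score computed on integrated fluorescence ratio after choline addition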
CHT block conf: human CHT inhibition, confirmatory screen | shares compounds with CHT block | CHT-expressing cells, choline membrane potential dye; LV-to-AA substituted CHT, HEK293 cells | CHT activity remaining % of control (stronger effect = lower value), % at 10 µM | 70% of 2,400 active | AID 493221;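 active means choline transporter activity left, mean of duplicates at 10 µM, below buffer-only control mean minus 3 SD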;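 further: depolarization triggered by choline at its EC90 following an EC20 pre-addition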
HEK293 CHT ctr: activity in parental HEK293 cells lacking CHT; shares compounds with CHT block; membrane potential dye, choline response; active = decrease or increase beyond buffer ±3SD; membrane potential ratio readout (active if shifted either direction beyond buffer ±3SD; no single direction) at 10 µM; 4% of 2,400 active; AID 493222;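 further: parental cells lack the transporter so any hit is non-specific; ratio is peak minus trough fluorescence over baseline after EC90 choline challenge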
CHT activ conf: confirmation of human choline transporter (CHT) activators. AID 504833. activation, % at 10 µM. CHT-expressing cells, membrane potential dye fluorescence (FDSS); % of choline EC20–EC90 response window; HEK293 expressing CHT LV-AA mutant; choline added at its EC20. 91% of 2,500 active. shares compounds with CHT PAM;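 active means primary screen active, with duplicate mean activation above negative control mean plus 3 SD, cut at about 11% in these data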
HEK293 MP dye: counter-screen for CHT activators: effect in parental HEK293 cells. membrane potential dye fluorescence (FDSS); measured after EC20 choline addition. 62% of 2,500 active. shares compounds with CHT PAM. ratio readout change at 10 µM, hits read low;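 active means duplicate-averaged ratio beyond 3 SD from buffer wells, up or down, though filed actives are nearly all decreases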
Large screens that a line does not name were inactive (follow-up assays come after a bar, where shown). The list is not random: actives were taken first. Their share in the collection is about 2.6%.

Cc1ccc(-c2nc(N(C)C3CCN(C)CC3)c3ccccc3n2)cc1	T cruzi inh inconclusive | CHT activ conf 36.6 | HEK293 MP dye -68.3
N=c1c[n+](CC23CC4CC(CC(C4)C2)C3)[n-]o1	CHT block -5.61 | CHT block conf 37.1% | HEK293 CHT ctr inactive
Cc1cc(/C=C2\C(=O)NC(=O)N(Cc3ccco3)C2=O)c(C)n1-c1ccc(C(=O)O)cc1	CHT block -6.32 | CHT block conf 60.5% | HEK293 CHT ctr inactive
CCCCCn1c(NC(=O)c2ccco2)c(C(=O)OCC)c2nc3ccccc3nc21	CHT block -5.6 | CHT block conf inactive | HEK293 CHT ctr inactive
Cc1cc(/C=C2\C(=O)NC(=O)N(Cc3ccco3)C2=O)c(C)n1-c1ccc(O)cc1	none
Nc1c([N+](=O)[O-])cc(F)c(N2CCNCC2)c1Br	none | CHT activ conf 43.0 | HEK293 MP dye -55.3
CN1CCN(c2c(F)cc([N+](=O)[O-])c(N)c2Br)CC1	CHT PAM 6.65 | CHT activ conf 45.9 | HEK293 MP dye -48.9
O=C1NC(=O)C(CCc2ccncc2)(Cc2ccc(OCc3ccccc3)cc2)C(=O)N1	none
CCOP(=O)(OCC)C(NC(=O)c1cccc([N+](=O)[O-])c1)C(Cl)(Cl)Cl (stereo not drawn)	none
Cc1ccc2c(c1)C1CN(C)CCC1N2C(=O)Nc1cccc(C(F)(F)F)c1 (stereo not drawn)	CHT block -5.42 | CHT block conf 23.4% | HEK293 CHT ctr inactive
Cc1ccc2c(c1)C1CN(C)CCC1N2C(=O)CCCN1C(=O)c2cccc3cccc(c23)C1=O (stereo not drawn)	T cruzi inh inconclusive, CHT block -5.93 | CHT block conf 50.4% | HEK293 CHT ctr inactive
COc1ccccc1[As](=O)(O)CC(O)COc1ccc(Cl)cc1Cl (stereo not drawn)	none
CC(=O)C1(c2ccccc2)CCN(C(=O)C2CCC(=O)N(CCc3cccc(F)c3)C2)CC1 (stereo not drawn)	none
CCOC(=O)c1c(N)n(CCCOC(=O)c2ccco2)c2nc3ccccc3nc12	none
Cc1ccccc1CCNCc1cc2cccc(C)c2[nH]c1=O	CHT block -8.67 | CHT block conf 17.6% | HEK293 CHT ctr inactive
Cc1ccc2c(c1)[C@@H]1CN(C)CC[C@@H]1N2C(=O)Nc1cccc(C(F)(F)F)c1	CHT block -7.18 | CHT block conf 25.9% | HEK293 CHT ctr inactive
O=C1NC(=O)C(=Cc2coc3ccc(O)cc3c2=O)C(=O)N1	CHT block -6.31 | CHT block conf 60.5% | HEK293 CHT ctr inactive
C[C@H]1CCC/C=C/C2C[C@H](O)CC2[C@H](O)/C=C/C(=O)O1 (stereo partly drawn)	none
O=C1NC(=O)C(=Cc2ccc(OCCOc3ccc([N+](=O)[O-])cc3)cc2)C(=O)N1	none
CC1CCCCN1Cc1c[nH]c2ccccc12 (stereo not drawn)	CHT block -5.68 | CHT block conf inactive | HEK293 CHT ctr inactive
COc1ccc(CC(=O)Nc2ccc(C#N)c(Cl)c2)cc1S(=O)(=O)N1CCOCC1	none
CCN1CCN(S(=O)(=O)c2ccc(Cl)c(C(=O)Nc3ccc(C(=O)N(CC)CC)cc3)c2)CC1	none
Oc1ccc(CC2CC3CCN2CC3)cc1O (stereo not drawn)	CHT block -16.1 | CHT block conf 12.5% | HEK293 CHT ctr inactive
CCOc1cc(C=C2C(=O)NC(=O)NC2=O)ccc1OS(=O)(=O)c1ccccc1	CHT block -7.29 | CHT block conf 36.1% | HEK293 CHT ctr inactive
Cc1ccc2c(c1)C1CN(C)CCC1N2C(=O)c1cn(-c2ccccc2)nc1-c1ccccc1 (stereo not drawn)	none
Cc1ccc2c(c1)C1CN(C)CCC1N2C(=O)c1cccnc1Cl (stereo not drawn)	none
Cn1c(=O)n(C)c2cc([N+](=O)[O-])c(N3CCNCC3)cc21	CHT PAM 9.69 | CHT activ conf inactive | HEK293 MP dye inactive
COc1cc(C=C2C(=O)NC(=O)NC2=O)ccc1OS(=O)(=O)c1ccccc1[N+](=O)[O-]	CHT block -5.28 | CHT block conf 55.5% | HEK293 CHT ctr inactive
O=C(/C=C/c1ccc(Br)cc1)NC(=S)N1C[C@H]2C[C@H](C1)c1cccc(=O)n1C2	none
CC[C@H](C)/C=C(C)/C=C/C1=CC2=C(Cl)C(=O)[C@@](C)(OC(C)=O)C(=O)C2=CO1	none
COc1ccccc1-n1c(-c2cccs2)nc2ccccc2c1=O	none
Cc1ccc(N)c(C(=O)c2ccc(Br)cc2)c1	CHT block -5.11 | CHT block conf inactive | HEK293 CHT ctr inactive
Cc1ccc(OCCOc2cccc(C=C3C(=O)NC(=O)NC3=O)c2)c(C)c1	none
CC1CCCCC1NC1CCN(C)CC1 (stereo not drawn)	none
Oc1ccc(C[C@H]2NCCc3cc(O)c(O)cc32)cc1O	CHT block -6.47 | CHT block conf 27.7% | HEK293 CHT ctr inactive
C/C(=N\N=C(N)N)c1ccccc1	CHT block -9.9 | CHT block conf 17.9% | HEK293 CHT ctr inactive
Cn1cnc(CCN)c1	none
COc1ccc(OCC(=O)N2CCN(Cc3nc4cc([N+](=O)[O-])ccc4n3C)CC2)cc1	none
O=C(COc1ccc(Cl)cc1)N1CCN(Cc2ccc([N+](=O)[O-])cc2)CC1	CHT block -5.05 | CHT block conf inactive | HEK293 CHT ctr inactive
COc1cccc(C2CC3C(=O)C=CC2N3Cc2ccccc2)c1 (stereo not drawn)	CHT block -5.33 | CHT block conf -58.9% | HEK293 CHT ctr -39.8
CCOc1cc2c(cc1OCC)-n1cccc1C(c1ccc(C(C)C)cc1)NC2 (stereo not drawn)	none
CCC(C)/C=C(C)/C=C/C1=CC2=C(Cl)C(=O)C(C)(OC(C)=O)C(=O)C2=CO1 (stereo not drawn)	CHT block -8.39 | CHT block conf 24.1% | HEK293 CHT ctr inactive
CN1C(=O)C(=Cc2coc3ccccc3c2=O)C(=O)N(C)C1=O	none
CC1CCC/C=C/C2CC(O)CC2C(O)/C=C/C(=O)O1 (stereo not drawn)	CHT block -6.56 | CHT block conf 45.5% | HEK293 CHT ctr inactive
COc1ccc(CCC(=O)N2C[C@H]3C[C@@H](C2)c2cccc(=O)n2C3)cc1	none
